Hits are enriched below; roughly 4.7% of the tested compounds scored in any of these assays.
SKN-1 block: suppressors of acrylamide-induced Pgst-4::GFP reporter in worms, primary screen, SKN-1 inhibitor project, whole organism, uHTS, GFP/RFP fluorescence ratio, strain VP596 | AID 624304, 2012 | 360,000 compounds, 0.49% hits | inhibition, % at 21.8 µM | C. elegans VP596 Pgst-4::GFP/RFP ratio, 24 h;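 active = interference check ratio from 0.5 to 1.5 plus GFP to RFP signal ratio inhibition reaching or exceeding a fixed threshold, cut at about 30% in these data, passing the limit was not always enough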
MPTP inh: mitochondrial permeability transition pore inhibitors, primary screen, biochemical, isolated mouse mitochondria, absorbance. Ca2+ swelling absorbance, 30 min. inhibition, % at 10 µM. 360,000 compounds, 1.4% hits. AID 602449, 2012;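 active = inhibition of 50% or more, scaled per plate between neutral and stimulator controls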;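 also: 0% = DMSO wells given calcium and 100% = 1 mM EGTA wells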
ADAM10 inh: human ADAM10 inhibitors, primary screen, biochemical, QFRET, HTS | Disintegrin and metalloproteinase domain-containing protein 10 (Homo sapiens), O14672 | recombinant ADAM10, EDANS/DABCYL FRET peptide cleavage, 3 h | inhibition, % at 7 µM | 370,000 compounds, 0.62% hits;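 active = inhibition above a per-campaign cutoff equal to the mean of compounds falling between control-based bounds plus 3 SD, cut at about 20% in these data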;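 also: 0% = DMSO wells while the 100% control is not disclosed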
GRIN3A LBD mod: binders of NR3A ligand-binding domain, primary screen, biophysical, differential scanning fluorimetry, uHTS | NR3A LBD differential scanning fluorimetry, Tm shift; 0% = protein alone, 100% = glycine-bound protein | Glutamate receptor ionotropic, NMDA 3A (GRIN3A) ligand-binding domain | Tm shift relative to glycine control, % at 25 µM | 340,000 compounds, 2.5% hits;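 active = melting temperature shift of at least 10% of the positive control shift, at one fixed dose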
MT1-MMP act inh: blockers of MT1-MMP proenzyme processing, primary screen, HT1080 RFP-PRO-GFP cells, GFP/RFP fluorescence; Matrix metalloproteinase-14 (Homo sapiens), P50281; GFP/RFP ratio fluorescence, overnight; percent of plate control window, DMSO zero; GFP/RFP ratio change, % at 20 µM; 360,000 compounds, 0.061% hits; AID 651647, 2012;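 active = GFP/RFP ratio change of at least 30% with cell ATP level not reduced by more than half and red fluorescence within 50% of control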
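Assay system – RFP-PRO-GFP reporter HT1080 cells · Compound dosing – single dose of 20 µM compound, 1% DMSO final · Incubation – overnight compound exposure at 37 °C · Measure – GFP/RFP fluorescence ratio · Benchmarks – DMSO wells and RFP-L50D-GFP cells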
ADAM17 inh: ADAM17 inhibitors, primary screen, biochemical, QFRET; 370,000 compounds, 0.83% hits; recombinant ADAM17, EDANS/DABCYL FRET peptide cleavage; Disintegrin and metalloproteinase domain-containing protein 17 (Homo sapiens), P78536; inhibition, % at 6.95 µM;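 active = inhibition above the mean of compounds lying between control limits plus 3 SD, set per campaign, cut at about 8.5% in these data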;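 also: 0% = DMSO-only wells as the low control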
Target sequence (P78536 215-824 limits assumed): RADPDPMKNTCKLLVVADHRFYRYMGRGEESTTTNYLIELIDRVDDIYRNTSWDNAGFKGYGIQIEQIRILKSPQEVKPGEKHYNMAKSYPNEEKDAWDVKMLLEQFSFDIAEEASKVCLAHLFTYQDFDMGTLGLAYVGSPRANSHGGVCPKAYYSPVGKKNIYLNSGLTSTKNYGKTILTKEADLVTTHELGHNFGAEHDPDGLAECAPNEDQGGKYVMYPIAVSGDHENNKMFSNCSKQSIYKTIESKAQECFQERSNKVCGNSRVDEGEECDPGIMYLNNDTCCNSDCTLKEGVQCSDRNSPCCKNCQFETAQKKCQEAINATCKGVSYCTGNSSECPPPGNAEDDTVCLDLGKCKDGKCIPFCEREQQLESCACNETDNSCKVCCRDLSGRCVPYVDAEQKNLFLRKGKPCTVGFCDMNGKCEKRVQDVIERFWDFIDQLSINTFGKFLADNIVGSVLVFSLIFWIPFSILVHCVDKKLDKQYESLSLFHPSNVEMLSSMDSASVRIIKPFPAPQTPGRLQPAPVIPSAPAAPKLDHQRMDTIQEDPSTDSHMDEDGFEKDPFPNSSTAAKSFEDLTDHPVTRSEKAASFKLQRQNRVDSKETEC
MPTP counter: fluorescence retest of MPTP screen hits in isolated mitochondria, single concentration. shares compounds with MPTP inh. 5,000 compounds, 78% hits. inhibition, % at 10 µM. membrane potential, Rhodamine 123 fluorescence. AID 624504, 2012; in the data active = inhibition above about 22%;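 also: 0% = DMSO vehicle and 100% = positive control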
MPTP swell DR: mitochondrial permeability transition pore inhibitors, dose response, biochemical, absorbance, uHTS hits; shares compounds with MPTP inh; isolated mitochondria swelling; IC50, µM; 780 compounds, 58% hits; AID 651561, 2012; in the data active = IC50 below about 20 µM
MPTP counter DR: fluorescent counter-screen in isolated mitochondria, dose response, counter-screen for MPTP inhibitor project, biochemical, fluorescence, uHTS hits; shares compounds with MPTP inh; isolated mitochondria counterscreen, fluorescence read-out; IC50, µM; 780 compounds, 49% hits; AID 651564, 2012; in the data active = IC50 below about 80 µM
* = called active by the depositor; nt = no result shown.

SMILES	SKN-1 block	MPTP inh	ADAM10 inh	GRIN3A LBD mod	MT1-MMP act inh	ADAM17 inh	MPTP counter	others
O=C(Nc1ccc(Cl)cc1)Nc1nc(-c2sccc2Br)cs1	21	41	1	0	-4	-3	nt
O=C(COc1ccc(Cl)cc1Cl)Nc1ccc(Cl)cn1	2	3	5	-8	6	-1	nt
O=C(Nc1cccc(Cl)c1)O/N=C\c1ccncc1	10	82*	9	-1	-3	5	93*
CC(NC(=O)c1sc2cc([N+](=O)[O-])ccc2c1Cl)C(C)(C)C (configuration not stated)	5	5	-1	4	2	-1	nt
O=C(NCc1ccncc1)Nc1cccc([N+](=O)[O-])c1	3	91*	1	-6	3	-3	73*
CC1(C)CC(=O)C=C(c2ccc(COC(=O)/C=C/c3ccccc3)cc2)C1=O	-4	-1	5	nt	-1	0	nt
O=C(NCCN1C(=O)S/C(=C\c2ccc(Cl)c(Cl)c2)C1=O)c1ccc2c(c1)C(=O)N(Cc1ccncc1)C2=O	0	56*	-2	-4	-6	-3	20*
Cn1c(=O)c2[nH]c(COc3ccc(C(C)(C)C)cc3)nc2n(C)c1=O	15	96*	nt	-3	-10	nt	70*
COCc1ccc(CN2CCCC(CO)(Cc3ccccc3)C2)o1 (configuration not stated)	2	-1	-2	0	0	-2	nt
Cc1ccc(C(=O)Nc2ccc3c(c2)OCO3)cc1Cl	-4	1	-26	nt	3	-4	nt
Cc1cc(C)c(S(=O)(=O)/N=C2\C=C(Nc3ccc(C(=O)O)cc3)C(=O)c3ccccc32)c(C)c1	-11	10	4	-1	16	0	nt
CCc1ccc(OCC(=O)NNC(=O)c2cnccn2)c(Br)c1	6	-1	2	6	4	5	nt
CCN1CCN(c2ncc(C(=O)Nc3c(F)cc(F)cc3Br)c3ccccc23)CC1	5	70*	-28	-1	-22	-4	-6	MPTP swell DR=7.9*;MPTP counter DR=>80
Cc1cccc2sc(NC(=O)C3CCN(S(=O)(=O)c4cc([N+](=O)[O-])ccc4Cl)CC3)nc12	2	100*	20*	2	-7	6	75*
Cc1cc(F)ccc1NCc1ccccc1[N+](=O)[O-]	8	-1	8	0	2	-1	nt
CCCc1c(NC(=O)Nc2ccc(F)cc2)cnn1-c1ccccc1	-10	52*	12	-4	10	-6	67*
CCC(C(=O)OCC(=O)c1c(N)n(CC(C)C)c(=O)n(C)c1=O)c1ccccc1 (configuration not stated)	5	2	-3	1	-11	-7	nt
CC(C)(C)C(=O)NC(NC(=S)Nc1sc2c(c1C#N)CCCC2)C(Cl)(Cl)Cl (configuration not stated)	19	94*	0	16*	-1	-2	53*
COc1cccc(CN(C)C(=O)c2cc(COc3ccc4ncccc4c3)on2)c1	2	97*	3	1	-1	0	97*
COC(=O)c1ccc2c(c1)C(C)(C)C(/C=C/c1ccc(O)cc1)=[N+]2C	86	86*	-56	2	86	-42	-25
c1ccc(CNc2nc(N3CCN(Cc4ccccc4)CC3)nc3ccccc23)cc1	16	53*	-52	0	-3	-19	81*
